The values below come from BindingDB's records for doi:10.1021/jm049620r (University of Florida, 2004).

This experiment deals with Melanocyte-stimulating hormone receptor (Mus musculus, UniProt Q01727). The experiment is described as follows: Agonistic activity against mouse Melanocortin 1 Receptor. Put shortly:
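HEK-293 cells stably expressing the receptor (G418 selection), transiently transfected with a CRE/β-galactosidase reporter. Lysates read with ONPG at OD405 and normalized to protein content and forskolin (10^-4 M) response. EC50 from nonlinear least-squares fit, at least three independent experiments.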

Bridge positions count the residues as written; N and C are the ends. Peptide text beside a SMILES is read from it.

Melanocyte-stimulating hormone receptor, sequence (Q01727 whole entry): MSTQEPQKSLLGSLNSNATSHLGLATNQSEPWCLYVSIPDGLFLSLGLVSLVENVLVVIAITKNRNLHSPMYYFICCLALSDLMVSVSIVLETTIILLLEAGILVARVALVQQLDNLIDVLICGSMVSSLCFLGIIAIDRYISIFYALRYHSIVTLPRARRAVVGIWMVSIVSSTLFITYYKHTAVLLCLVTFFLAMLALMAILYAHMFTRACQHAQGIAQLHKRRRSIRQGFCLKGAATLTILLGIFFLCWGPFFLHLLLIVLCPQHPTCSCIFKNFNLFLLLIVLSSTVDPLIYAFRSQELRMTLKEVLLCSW

As for `C[C@@H]1NC(=O)[C@H](CC(N)=O)NC(=O)[C@H](Cc2ccccc2)NC(=O)[C@H](Cc2ccccc2)NC(=O)[C@H](CCCNC(=N)N)NC(=O)[C@@H](NC(=O)[C@@H](N)Cc2ccc(O)cc2)CSSC[C@@H](C(=O)N[C@@H](Cc2ccc(O)cc2)C(N)=O)NC(=O)[C@H](Cc2ccccc2)NC1=O` (H-YCRFFNAFCY-NH2; disulfide 2-9), the concentration giving a half-maximal response (EC50) (in general, the concentration giving half of the maximal effect) was 5.12 µM. This lies in the single-digit micromolar range.
